# ChEMBL document CHEMBL3994606, “Ring-opened tetrahydro-γ-carbolines display cytotoxicity and selectivity with histone deacetylase isoforms” (Eur J Med Chem, 2017)
# Active and inactive are the calls of the source. The calls are words filed in the database; no cut-off is given here.
# Tests used:
# [1] = target: T1, Protein deacetylase HDAC6 (Homo sapiens, UniProt Q9UBN7); assay: Inhibition of full length human recombinant N-terminal GST-tagged HDAC6 expressed in Sf9 cells using RHKK(Ac) as substrate after 90 mins by fluorimetric method
# T1 sequence (Q9UBN7 whole entry): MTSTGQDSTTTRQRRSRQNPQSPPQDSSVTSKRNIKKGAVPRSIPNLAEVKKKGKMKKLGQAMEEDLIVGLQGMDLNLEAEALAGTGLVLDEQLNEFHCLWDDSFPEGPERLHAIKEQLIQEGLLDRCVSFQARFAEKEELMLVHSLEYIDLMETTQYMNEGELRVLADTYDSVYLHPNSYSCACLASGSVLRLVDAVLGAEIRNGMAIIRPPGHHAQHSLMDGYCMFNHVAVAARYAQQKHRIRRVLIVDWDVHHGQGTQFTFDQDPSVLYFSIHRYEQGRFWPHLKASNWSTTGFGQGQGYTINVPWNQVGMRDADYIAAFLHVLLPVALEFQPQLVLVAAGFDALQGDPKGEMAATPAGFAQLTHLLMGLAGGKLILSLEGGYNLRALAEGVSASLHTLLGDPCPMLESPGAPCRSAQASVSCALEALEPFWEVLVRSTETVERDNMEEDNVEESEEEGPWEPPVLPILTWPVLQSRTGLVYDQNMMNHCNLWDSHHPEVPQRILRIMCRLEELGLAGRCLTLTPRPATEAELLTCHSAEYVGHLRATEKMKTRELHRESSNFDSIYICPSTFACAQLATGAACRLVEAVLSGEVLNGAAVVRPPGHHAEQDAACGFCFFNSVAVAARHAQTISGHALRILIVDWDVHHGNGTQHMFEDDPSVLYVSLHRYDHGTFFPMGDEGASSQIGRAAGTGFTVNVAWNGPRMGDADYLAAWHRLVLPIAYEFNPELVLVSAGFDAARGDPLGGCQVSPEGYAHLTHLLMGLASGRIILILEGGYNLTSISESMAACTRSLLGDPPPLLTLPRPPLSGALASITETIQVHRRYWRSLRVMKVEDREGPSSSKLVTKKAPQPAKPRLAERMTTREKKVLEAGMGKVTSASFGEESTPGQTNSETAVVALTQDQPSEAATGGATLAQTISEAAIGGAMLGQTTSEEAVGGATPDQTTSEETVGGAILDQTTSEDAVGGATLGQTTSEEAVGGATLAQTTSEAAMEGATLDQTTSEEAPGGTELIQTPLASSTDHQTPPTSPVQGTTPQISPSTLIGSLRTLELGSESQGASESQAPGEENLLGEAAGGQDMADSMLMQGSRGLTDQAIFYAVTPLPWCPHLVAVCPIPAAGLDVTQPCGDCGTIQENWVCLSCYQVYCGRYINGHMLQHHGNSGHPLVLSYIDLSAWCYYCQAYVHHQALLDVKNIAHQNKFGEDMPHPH
# Histone deacetylase 1 = Histone deacetylase 1 (Homo sapiens, UniProt Q13547); assay: Inhibition of full length human recombinant C-terminal FLAG-His-tagged HDAC1 expressed in Sf21 cells using RHKK(Ac) as substrate after 60 mins by fluorimetric method
# Sequence of Histone deacetylase 1 (Q13547 whole entry): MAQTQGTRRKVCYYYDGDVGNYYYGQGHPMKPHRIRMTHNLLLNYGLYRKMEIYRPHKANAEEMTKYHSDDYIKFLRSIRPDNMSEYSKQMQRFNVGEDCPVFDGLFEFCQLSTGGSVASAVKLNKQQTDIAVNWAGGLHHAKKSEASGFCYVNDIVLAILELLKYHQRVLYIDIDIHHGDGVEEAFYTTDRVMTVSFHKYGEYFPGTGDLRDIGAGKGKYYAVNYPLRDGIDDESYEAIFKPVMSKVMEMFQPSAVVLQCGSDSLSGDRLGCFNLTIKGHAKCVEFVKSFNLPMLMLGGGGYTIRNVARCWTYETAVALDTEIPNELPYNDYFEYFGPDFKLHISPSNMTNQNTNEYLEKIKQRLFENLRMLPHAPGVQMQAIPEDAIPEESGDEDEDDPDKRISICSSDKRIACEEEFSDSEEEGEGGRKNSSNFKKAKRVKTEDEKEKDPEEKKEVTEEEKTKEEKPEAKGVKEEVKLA
# HCT-116 [2] = assay: Antiproliferative activity against human HCT116 cells after 48 hrs by SRB assay; assay type: functional; details: HCT-116, 48 h
# Procedure, shortened: (§1)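 Cells seeded at 3-5 x 10³ cells/well. A T0 plate was fixed with 10% TCA at drug addition, and the rest were incubated 48 h with compound or DMSO, then TCA-fixed and stained with 0.4% SRB in 1% AcOH. Dye was extracted with 10 mM trizma base and read at 515 nm.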
# PC-3 = assay: Antiproliferative activity against human PC3 cells after 48 hrs by SRB assay; assay type: functional; details: PC-3, 48 h; procedure, shortened: as §1
# Homo sapiens [3] = organism: Homo sapiens; assay: Selectivity ratio of IC50 for full length human recombinant C-terminal FLAG-His-tagged HDAC1 to IC50 for full length human recombinant N-terminal GST-tagged HDAC6
# A549 = assay: Antiproliferative activity against human A549 cells after 48 hrs by SRB assay; assay type: functional; details: A549, 48 h; procedure, shortened: as §1
# Homo sapiens [4] = organism: Homo sapiens; assay: Selectivity ratio of IC50 for full length human recombinant C-terminal GST-tagged HDAC2 to IC50 for full length human recombinant N-terminal GST-tagged HDAC6
# Histone deacetylase 2 = Histone deacetylase 2 (Homo sapiens, UniProt Q92769); assay: Inhibition of full length human recombinant C-terminal GST-tagged HDAC2 expressed in insect cells using RHKK(Ac) as substrate after 60 mins by fluorimetric method
# Sequence of Histone deacetylase 2 (Q92769 whole entry): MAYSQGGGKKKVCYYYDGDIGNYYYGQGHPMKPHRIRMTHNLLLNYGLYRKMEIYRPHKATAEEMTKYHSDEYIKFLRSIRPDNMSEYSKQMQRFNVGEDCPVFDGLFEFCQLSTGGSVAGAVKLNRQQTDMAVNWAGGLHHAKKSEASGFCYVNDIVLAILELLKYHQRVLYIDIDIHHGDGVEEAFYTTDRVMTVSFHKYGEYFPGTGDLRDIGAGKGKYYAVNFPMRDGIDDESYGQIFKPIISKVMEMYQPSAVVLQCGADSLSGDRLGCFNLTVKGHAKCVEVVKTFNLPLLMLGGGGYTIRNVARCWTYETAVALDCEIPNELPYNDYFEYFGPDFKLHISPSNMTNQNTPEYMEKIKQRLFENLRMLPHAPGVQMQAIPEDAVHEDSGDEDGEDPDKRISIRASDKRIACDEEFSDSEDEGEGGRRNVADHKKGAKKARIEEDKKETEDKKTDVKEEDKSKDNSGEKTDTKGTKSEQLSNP
# [5] = target: T2, Protein deacetylase HDAC6 (Homo sapiens) (UniProt Q9UBN7); assay: Inhibition of HDAC6 in human HCT116 cells assessed as upregulation of acetylated tubulin levels at 2.5 uM after 6 hrs by Western blot method; assay type: cell-based
# T2 sequence (whole entry): T1 sequence (Q9UBN7 whole entry)
# Procedure, shortened: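 HCT116 cells treated 6 h with compound, then lysates probed by western blot for acetyl-tubulin, with ECL detection.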
# HCT-116 [6] = assay: Induction of apoptosis in human HCT116 cells assessed as increase in cleaved caspase 3 levels at 1.25 to 2.5 uM after 48 hrs Western blot method; assay type: functional, cell-based
# HCT-116 [7] = assay: Induction of apoptosis in human HCT116 cells assessed as increase in cleaved PARP levels at 1.25 to 2.5 uM after 48 hrs Western blot method; assay type: functional, cell-based
# Homo sapiens [8] = organism: Homo sapiens; assay: Inhibition of class 1 HDAC in human HCT116 cells assessed as upregulation of acetylated histone H3 levels at 2.5 uM after 6 hrs by Western blot method; assay type: cell-based
# HCT-116 [9] = assay: Cell cycle arrest in human HCT116 cells assessed as accumulation at sub-G1 phase after 48 hrs by propidium iodide staining-based flow cytometric method; assay type: functional
# Procedure, shortened: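 HCT116 cells treated 48 h, then fixed overnight in 75% EtOH at -20 °C and washed in cold PBS. They were incubated 30 min at room temperature in 0.1 M phosphate-citric acid buffer (pH 7.8) and stained with propidium iodide buffer containing 0.1% Triton X-100 and RNase A. The sub-G1 fraction was measured by flow cytometry.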
# HCT-116 [10] = assay: Anticlonogenic activity against human HCT116 cells after 24 hrs by crystal violet staining-based assay; assay type: functional, cell-based
# Procedure, shortened: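 Cells exposed to a range of concentrations or DMSO vehicle for 24 h, washed, trypsinized and replated at 500 cells/well; after 14 days colonies were fixed and stained with 0.5% crystal violet in 70% EtOH. Colonies of more than 50 cells were counted, and survival fraction was taken relative to DMSO control.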
SMILES,IC50 [1] [nM],IC50 (Histone deacetylase 1) [nM],GI50 (HCT-116 [2]) [nM],GI50 (PC-3) [nM],Ratio IC50 (Homo sapiens [3]),GI50 (A549) [nM],Ratio IC50 (Homo sapiens [4]),IC50 (Histone deacetylase 2) [nM],Acetylated tubulin upregulation (qualitative) [5],Activity (HCT-116 [6]),Activity (HCT-116 [7]),Acetylated histone H3 upregulation (qualitative) (Homo sapiens [8]),Activity (HCT-116 [9]),Activity (HCT-116 [10])
CN1CCc2c(c3ccccc3n2Cc2ccc(/C=C/C(=O)NO)cc2)C1,41.8,1600,730,1690,38,2680,39,1650,,,,,,
CN(C)Cc1cn(S(=O)(=O)c2ccc(/C=C/C(=O)NO)cc2)c2ccccc12,16.7,1930,520,790,115,1620,58,970,Active,Active,Active,inactive,Dose-dependent effect,Dose-dependent effect
CN(C)C(=O)c1cn(S(=O)(=O)c2ccc(/C=C/C(=O)NO)cc2)c2ccccc12,10.8,2010,2140,3100,186,> 5000,135,1460,,,,,,
CN(C)C(=O)c1cn(Cc2ccc(/C=C/C(=O)NO)cc2)c2ccccc12,8.5,627,750,1890,73,3330,122,1040,Active,Active,Active,inactive,Dose-dependent effect,Dose-dependent effect
CN(C)C(=O)c1cn(S(=O)(=O)c2cccc(/C=C/C(=O)NO)c2)c2ccccc12,201,6910,2490,> 5000,34,> 5000,> 49,> 10000,,,,,,
CN(C)Cc1cn(Cc2ccc(/C=C/C(=O)NO)cc2)c2ccccc12,43.1,2250,1390,2550,52,3000,25,1120,,,,,,
Cc1c(CN(C)C)c2ccccc2n1Cc1ccc(/C=C/C(=O)NO)cc1,96.4,2130,1260,2080,22,3690,24,2380,,,,,,
